Experimental data taken from ChEMBL document CHEMBL1143730, “Probing the bioactive constituents from chemotypes of the sponge Psammocinia aff. bulbosa” (J Nat Prod, 2007).
In brackets after ≈: the same amount, converted by molar mass.

What was measured:
[1] = tested on: HCT-116; experiment: Survivability of human HCT116 cells assessed as cell kill at >=3 ng/mL after 2 hrs; assay type: functional
[2] = tested on: HCT-116; experiment: Survivability of human HCT116 cells assessed as cell kill at >= 2 ng/mL after 24 hrs; assay type: functional
[3] = tested on: HCT-116; experiment: Survivability of human HCT116 cells assessed as cell kill at >=120 pg/mL after 168 hrs; assay type: functional
[4] = tested on: Mus musculus; experiment: Toxicity in SCID mouse at 125 ug/kg bolus injection; assay type: organism-based; conditions: in vivo, 0.125 mg/kg
Method in brief: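 HCT-116 tumor-bearing SCID mice (>17 g, 5 per group). Single intravenous tail-vein bolus of 125 μg/kg (drug at […], 0.25 mL) started 1 day after subcutaneous inoculation of 10⁶ cells. Vehicle was DMSO diluted 1:1 with Cremophor–propylene glycol (40:60), then ≥20-fold in saline. Mice were monitored until sacrifice at day 30.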

[5] = tested on: HCT-116; experiment: Antitumor activity in human HCT116 tumor-bearing SCID mouse at 62 ug/kg bolus injection after 23 days relative to control; assay type: functional
Method in brief: (§1)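 SCID mice (>17 g, weights within 5 g) implanted subcutaneously with 10⁶ tissue-culture-derived HCT-116 cells, 5 per group. Starting 1 day after inoculation, a single intravenous tail-vein bolus (drug at […], 0.25 mL) was given in DMSO diluted 1:1 with Cremophor–propylene glycol (40:60), then ≥20-fold in saline. Tumor weight followed daily. Minimum %T/C reported. Sacrifice at day 30.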

[6] = tested on: HCT-116; experiment: Antitumor activity in human HCT116 tumor-bearing SCID mouse at 31 ug/kg bolus injection after 23 days relative to control; assay type: functional; method in brief: as §1
[7] = tested on: MDA-MB-231; experiment: Growth inhibition of MDA-MB-231 cells; assay type: functional, cell-based; conditions: Homo sapiens
Method in brief: (§2)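 Cells seeded at 5×10^4 per T25 flask in RPMI 1640 with 15% BCS, pen/strep and glutamine. After 3 days (log phase, 5×10^5 cells/flask), compound was added at 10 to 10^-5 μg/mL. After 3 more days, cells were trypsinized and viable and dead cells counted by 0.08% trypan blue exclusion. IC50 determined.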

[8] = tested on: HT-29; experiment: Growth inhibition of HT29 cells; assay type: functional, cell-based; conditions: Homo sapiens; method in brief: as §2
[9] = Growth inhibition of H125 cells; assay type: functional, cell-based; conditions: Homo sapiens, NCI-H125; method in brief: as §2
[10] = tested on: L1210; experiment: Growth inhibition of L1210 cells; assay type: functional, cell-based; conditions: Mus musculus; method in brief: as §2

`C=C(C)C[C@H](OC)[C@H](O)C(=O)N[C@@H](OC)C1C[C@@H](O)C(C)(C)[C@@H](C[C@H](O)[C@@H](C)[C@@H]2Cc3c(C)c(O)cc(O)c3C(=O)O2)O1` (stereo not given in full) [IRCINIASTATIN] showed a Survival [1] of 90%, a Survival [2] of 90% and a Survival [3] of 90%. For the same compound, the Activity [4] was “Toxic”, the Activity [5] was 75% and the Activity [6] was 86%. For the same compound, the IC50 [7] was 0.2 ng/mL (≈ 0.328 nM), the IC50 [8] was 5 ng/mL (≈ 8.2 nM) and the IC50 [9] was 0.12 ng/mL (≈ 0.197 nM). For the same compound, the IC50 [10] was 0.18 ng/mL (≈ 0.295 nM).
